Data published in ChEMBL document CHEMBL2384971, “Bioactive limonoid and triterpenoid constituents of Turraea pubescens” (J Nat Prod, 2013).

What was measured:
HL-60 = assay: Cytotoxicity against human HL60 cells by MTT assay; assay type: functional, cell-based
RAW264.7 [1] = assay: Antiinflammatory activity against LPS-stimulated mouse RAW264.7 cells assessed as inhibition of NO production after 18 hrs by Griess method; assay type: functional, cell-based; details: RAW264.7, 18 h
Procedure, shortened: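 RAW 264.7 murine macrophages were seeded at 2 × 10^5 cells/well in RPMI 1640 with 10% FBS at 37 °C under 5% CO2 and preincubated for 24 h. Cells were then exposed for 18 h to serial dilutions (top concentration 25 μM; DMSO solutions diluted in medium) plus 1 μg/mL LPS. Supernatants were mixed with Griess reagents A and B in triplicate and read at 570 nm after 5 min.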

RAW264.7 [2] = assay: Cytotoxicity against mouse RAW264.7 cells at 50 uM by MTT assay; assay type: cell-based; details: raw264.7, 50 µM
Artemia salina [3] = assay: Toxicity in brine shrimp larva assessed as corrected mortality at 100 ppm after 24 hrs by microscopic analysis relative to control; assay type: functional
Procedure, shortened: (§1)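 Artemia salina larvae tested by a microwell method. Corrected mortality was derived from treatment-group mortality (Mt) against vehicle-control-group mortality (Mc).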

Artemia salina [4] = assay: Toxicity in brine shrimp larva assessed as corrected mortality at 10 ppm after 24 hrs by microscopic analysis relative to control; assay type: functional; procedure, shortened: as §1
Artemia salina [5] = assay: Toxicity in brine shrimp larva assessed as corrected mortality at 50 ppm after 24 hrs by microscopic analysis relative to control; assay type: functional; procedure, shortened: as §1

Compound: C=C1[C@@H]([C@@]2(C)C=CC(=O)C(C)(C)[C@@H]2CC(=O)OC)[C@@H](OC(C)=O)[C@H](OC(C)=O)[C@@]2(C)[C@H](C3=CC(O)OC3=O)C[C@H]3O[C@]132 (some centres not stated)
- IC50 (HL-60): < 10 µM
- IC50 (RAW264.7 [1]): > 20 µM
- Activity (RAW264.7 [2]): Non-toxic
- mortality at 100 ppm (Artemia salina [3]): < 50%

Compound: C=C1[C@@H]([C@@]2(C)[C@H](OC(C)=O)CC(=O)C(C)(C)[C@@H]2CC(=O)OC)[C@@H](OC(C)=O)[C@H](OC(=O)C(C)C)[C@@]2(C)[C@H](c3ccoc3)C[C@H]3O[C@]132
- IC50 (HL-60): < 10 µM
- mortality at 10 ppm (Artemia salina [4]): 60.8%
- mortality at 50 ppm (Artemia salina [5]): 61.8%
- IC50 (RAW264.7 [1]): > 20 µM
- Activity (RAW264.7 [2]): Non-toxic
- mortality at 100 ppm (Artemia salina [3]): 81.7%

Compound: C=C1[C@@H]([C@@]2(C)C=CC(=O)C(C)(C)[C@@H]2CC(=O)OC)[C@@H](OC(C)=O)[C@H](OC(=O)C(C)C)[C@@]2(C)[C@H](c3ccoc3)C[C@H]3O[C@]132
- IC50 (HL-60): < 10 µM
- IC50 (RAW264.7 [1]): > 20 µM
- Activity (RAW264.7 [2]): Non-toxic

Compound: C=C1[C@@H]([C@@]2(C)C=CC(=O)C(C)(C)[C@@H]2CC(=O)OC)[C@@H](OC(C)=O)[C@H](OC(=O)C(C)CC)[C@@]2(C)[C@H](c3ccoc3)C[C@H]3O[C@]132 (some centres not stated)
- IC50 (HL-60): < 10 µM
- IC50 (RAW264.7 [1]): > 20 µM
- Activity (RAW264.7 [2]): Non-toxic

Compound: CCC(=O)O[C@@H]1C[C@H](OC(C)=O)[C@@]2(C)[C@@H]([C@@H](O)[C@@H](OC(C)=O)[C@@]3(C)C4=CC[C@@H](c5ccoc5)[C@]4(C)CC[C@@H]32)C1(C)C
- IC50 (HL-60): < 10 µM
- IC50 (RAW264.7 [1]): > 20 µM
- Activity (RAW264.7 [2]): Non-toxic

Compound: C/C=C(\C)C(=O)O[C@H]1C[C@@H](OC(=O)CC)[C@@]2(C(=O)OC)CO[C@H]3[C@H]4O[C@]5(C)[C@H]6C[C@H](OC7OC=C[C@@]76O)[C@]5(O)[C@@]4(C)C4[C@]1(CO[C@]4(O)C(=O)OC)[C@@H]32 (some centres not stated)
- IC50 (HL-60): < 10 µM
- IC50 (RAW264.7 [1]): > 20 µM
- Activity (RAW264.7 [2]): Non-toxic

Compound: C/C=C(\C)C(=O)O[C@H]1C[C@@H](OC(=O)CC)[C@@]2(C(=O)OC)CO[C@H]3[C@@H](O)[C@@](C)(C45OC4(C)C4C[C@H]5O[C@@H]5OC=CC45O)C4[C@]1(CO[C@]4(O)C(=O)OC)[C@@H]32 (some centres not stated)
- IC50 (HL-60): < 10 µM
- IC50 (RAW264.7 [1]): > 20 µM
- Activity (RAW264.7 [2]): Non-toxic

Compound: CO[C@H]1O[C@@H]([C@@H]2OC2(C)C)C[C@H]1[C@@H]1CC=C2[C@]3(C)[C@H](O)C[C@H]4C(C)(C)C(=O)C=C[C@]4(C)[C@H]3CC[C@]21C
- IC50 (HL-60): < 10 µM
- IC50 (RAW264.7 [1]): 17.4 µM
- Activity (RAW264.7 [2]): Non-toxic

Compound: CO[C@@H]1O[C@@H]([C@@H]2OC2(C)C)C[C@H]1[C@@H]1CCC2[C@]3(C)[C@H](O)C[C@H]4C(C)(C)C(=O)C=C[C@]4(C)[C@H]3CC[C@]21C (some centres not stated)
- IC50 (HL-60): < 10 µM
- IC50 (RAW264.7 [1]): > 20 µM
- Activity (RAW264.7 [2]): Non-toxic

Compound: CC(=O)O[C@@H]1C[C@H]2C(C)(C)C(=O)C=C[C@]2(C)[C@H]2CC[C@]3(C)C(=CC[C@H]3[C@H]3COC(C)(C)[C@@H](O)[C@H](O)C3)[C@@]21C
- IC50 (HL-60): < 10 µM
- mortality at 10 ppm (Artemia salina [4]): 0%
- mortality at 50 ppm (Artemia salina [5]): 6.7%
- IC50 (RAW264.7 [1]): > 20 µM
- Activity (RAW264.7 [2]): Non-toxic
- mortality at 100 ppm (Artemia salina [3]): 69.8%

Compound: CC(=O)O[C@H]1C[C@@H]2[C@@]3(C)C=CC(=O)C(C)(C)[C@@H]3C[C@@H](O)[C@@]2(C)C2=CC[C@@H](c3ccoc3)[C@@]21C
- IC50 (HL-60): < 10 µM
- mortality at 10 ppm (Artemia salina [4]): 20.6%
- mortality at 50 ppm (Artemia salina [5]): 83.5%
- IC50 (RAW264.7 [1]): 11.9 µM
- Activity (RAW264.7 [2]): Non-toxic
- mortality at 100 ppm (Artemia salina [3]): 85%

Compound: CCC(=O)O[C@@H]1C[C@H](OC(C)=O)[C@@]2(C)[C@H]3[C@@H](OC[C@]13C)[C@@H](O)[C@@]1(C)C3=CC[C@@H](c4ccoc4)[C@]3(C)CC[C@@H]12
- IC50 (HL-60): < 10 µM
- mortality at 10 ppm (Artemia salina [4]): 0%
- mortality at 50 ppm (Artemia salina [5]): 36.3%
- IC50 (RAW264.7 [1]): 18.5 µM
- Activity (RAW264.7 [2]): Non-toxic
- mortality at 100 ppm (Artemia salina [3]): 75.6%

Compound: C=C1[C@@H]([C@@]2(C)C=CC(=O)C(C)(C)[C@@H]2CC(=O)OC)[C@@H](OC(C)=O)[C@H](OC(C)=O)[C@@]2(C)[C@H](c3ccoc3)C[C@H]3O[C@]132
- IC50 (HL-60): < 10 µM
- IC50 (RAW264.7 [1]): > 20 µM
- Activity (RAW264.7 [2]): Non-toxic
- mortality at 100 ppm (Artemia salina [3]): < 50%

Compound: C[C@@H](C[C@@H](O)[C@H](O)C(C)(C)O)[C@@H]1CC[C@]2(C)C3=CC[C@H]4C(C)(C)[C@@H](O)CC[C@]4(C)[C@H]3CC[C@@]12C
- IC50 (HL-60): < 10 µM
- IC50 (RAW264.7 [1]): > 20 µM
- Activity (RAW264.7 [2]): Non-toxic

Compound: C/C=C(\C)C(=O)O[C@H]1C[C@@H](OC(C)=O)[C@@]2(C(=O)OC)CO[C@H]3[C@@H](O)[C@@](C)([C@]45O[C@@]4(C)[C@@H]4C[C@H]5O[C@@H]5OC=C[C@@]54O)[C@H]4[C@]1(CO[C@]4(O)C(=O)OC)[C@@H]32 [AZADIRACHTIN A]
- IC50 (HL-60): < 10 µM
- mortality at 10 ppm (Artemia salina [4]): 12.5%
- mortality at 50 ppm (Artemia salina [5]): 59.6%
- IC50 (RAW264.7 [1]): > 20 µM
- Activity (RAW264.7 [2]): Non-toxic
- mortality at 100 ppm (Artemia salina [3]): 81.7%

Compound: C[C@@H](C[C@@H](O)[C@@H]1OC1(C)C)[C@@H]1CC[C@]2(C)C3=CC[C@H]4C(C)(C)[C@@H](O)CC[C@]4(C)[C@H]3CC[C@@]12C [DIHYDRONILOTICIN]
- IC50 (HL-60): < 10 µM
- IC50 (RAW264.7 [1]): > 20 µM
- Activity (RAW264.7 [2]): Non-toxic

Compound: CC(=O)O[C@H]1C[C@@H]2[C@@]3(C)CCC(=O)C(C)(C)[C@@H]3C[C@@H](O)[C@@]2(C)C2=CC[C@@H](c3ccoc3)[C@@]21C [MZIKONONE]
- IC50 (HL-60): < 10 µM
- mortality at 10 ppm (Artemia salina [4]): 0%
- mortality at 50 ppm (Artemia salina [5]): 36.9%
- IC50 (RAW264.7 [1]): > 20 µM
- Activity (RAW264.7 [2]): Non-toxic
- mortality at 100 ppm (Artemia salina [3]): 76.4%

Compound: CC(=O)O[C@@H]1[C@H](O)[C@H]2C(C)(C)C(=O)C=C[C@]2(C)[C@H]2CC[C@]3(C)C(=CC[C@H]3c3ccoc3)[C@]12C [NIMONOL]
- IC50 (HL-60): < 10 µM
- IC50 (RAW264.7 [1]): > 20 µM
- Activity (RAW264.7 [2]): Non-toxic

Compound: C=C1C2=CC[C@H](c3ccoc3)[C@]2(C)[C@@H](OC(C)=O)[C@H](OC(C)=O)[C@@H]1[C@@]1(C)C=CC(=O)C(C)(C)[C@@H]1CC(=O)OC [TURRAFLORIN A]
- IC50 (HL-60): < 10 µM
- IC50 (RAW264.7 [1]): 15.4 µM
- Activity (RAW264.7 [2]): Non-toxic
- mortality at 100 ppm (Artemia salina [3]): < 50%

Compound: C=C1[C@@H]([C@@]2(C)C=CC(=O)C(C)(C)[C@@H]2CC(=O)OC)[C@@H](OC(C)=O)[C@H](OC(=O)C(C)C)[C@@]2(C)[C@H](C(=O)O)C[C@H]3O[C@]132 [TURRAPUBESIC ACID B]
- IC50 (HL-60): < 10 µM
- IC50 (RAW264.7 [1]): > 20 µM
- Activity (RAW264.7 [2]): Non-toxic

Compound: C=C1[C@@H]([C@@]2(C)C=CC(=O)C(C)(C)[C@@H]2CC(=O)OC)[C@@H](OC(C)=O)[C@H](OC(=O)Cc2ccccc2)[C@@]2(C)[C@H](C3=CC(=O)OC3O)C[C@H]3O[C@]132 (some centres not stated) [TURRAPUBESIN E]
- IC50 (HL-60): < 10 µM
- IC50 (RAW264.7 [1]): > 20 µM
- Activity (RAW264.7 [2]): Non-toxic
- mortality at 100 ppm (Artemia salina [3]): < 50%

Compound: C=C1[C@@H]([C@@]2(C)[C@H](OC(C)=O)CC(=O)C(C)(C)[C@@H]2CC(=O)OC)[C@@H](OC(C)=O)[C@H](OC(C)=O)[C@@]2(C)[C@H](c3ccoc3)C[C@H]3O[C@]132 [TURRAPUBIN A]
- IC50 (HL-60): < 10 µM
- mortality at 10 ppm (Artemia salina [4]): 0%
- mortality at 50 ppm (Artemia salina [5]): 0.8%
- IC50 (RAW264.7 [1]): > 20 µM
- Activity (RAW264.7 [2]): Non-toxic
- mortality at 100 ppm (Artemia salina [3]): 54.7%

Compound: C=C1[C@@H]2[C@@H](O[C@H]3CC(=O)C(C)(C)[C@H](CC(=O)OC)[C@]32C)[C@H](OC(C)=O)[C@@]2(C)[C@H](c3ccoc3)C[C@H]3O[C@]132 [TURRAPUBIN D]
- IC50 (HL-60): < 10 µM
- IC50 (RAW264.7 [1]): > 20 µM
- Activity (RAW264.7 [2]): Non-toxic

Compound: C=C1[C@@H]([C@@]2(C)C=CC(=O)C(C)(C)[C@@H]2CC(=O)OC)[C@@H](OC(C)=O)[C@H](O)[C@@]2(C)[C@H](c3ccoc3)C[C@H]3O[C@]132 [TURRAPUBIN E]
- IC50 (HL-60): < 10 µM
- IC50 (RAW264.7 [1]): > 20 µM
- Activity (RAW264.7 [2]): Non-toxic
- mortality at 100 ppm (Artemia salina [3]): < 50%

Compound: C=C1[C@@H]([C@@]2(C)C=CC(=O)C(C)(C)[C@@H]2CC(=O)OC)[C@@H](OC(C)=O)[C@H](OC(=O)C(C)C)[C@@]2(C)[C@H](C3=CC(O)OC3=O)C[C@H]3O[C@]132 (some centres not stated) [TURRAPUBIN H]
- IC50 (HL-60): < 10 µM
- IC50 (RAW264.7 [1]): > 20 µM
- Activity (RAW264.7 [2]): Non-toxic
- mortality at 100 ppm (Artemia salina [3]): < 50%
